From PubChem BioAssay
Rows were chosen to be rich in hits. Some 11% of all compounds tested hit in one or more screens of this group.
S1P3 ag: agonists of human S1P3 receptor; 0.1% of 60,000 active; S1P3 NFAT-BLA reporter cells, agonism, FRET ratio; relative to 1 µM S1P, basal subtracted; activation, % at 4.5 µM; Q99500;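 active = activation above the screen-wide mean plus 3 SD, cut at about 4.5% in these data, passing the limit was not always enough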
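Benchmarks: high control 1 µM S1P / System: stable CHO line with human S1P3, Gα16, NFAT-BLA reporter / Dosing: single compound concentration, 4.5 µM final / Timing: 4 h compound at 37 °C, 2 h substrate at RT / Measured by: FRET β-lactamase substrate fluorescence, excitation 405 nm, 460/535 nm emission ratio, background-subtracted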
TNAP act DEA: human TNAP activation, intermediate phosphate acceptor. P05186. purified TNAP, CDP-star luminescence, 100 mM DEA, 30 min; hits give high values; scale: 0 levamisole-inhibited, 1 vehicle-only enzyme. activation factor at 20 µM. 64,000 tested, under 10 active. AID 813;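 active = activation factor of at least 2 at 20 µM, relative to controls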
S1P1 ag pot: activates or potentiates agonism at human S1P1 receptor. P21453. S1P1 CRE-bla cells, forskolin, beta-lactamase FRET, potentiator mode; S1P1 agonist co-added at EC20, 2 nM; 100% = saturating reference agonist, 0% = basal. activation, % at 9.5 µM. 0.57% of 56,000 active;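 active = activation above a cutoff set at the mean activation of all tested compounds plus 3 SD, cut at about 54% in these data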;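 also: forskolin at 4 µM as EC80 and the EC20 agonist is SEW2871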
M1 antagonist: M1 muscarinic receptor (rat) antagonism; P08482; AID 628; B-score at 10 µM; 3.4% of 64,000 active; CHO-M1 cells, Fluo-4 calcium, ACh EC80 antagonist mode; hits give low values;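 active = calcium fluorescence response, raw or row-and-column corrected B-score, differing from the plate sample mean either way at a set confidence level, mostly lower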
D1 allo mod: allosteric modulators of human D1 dopamine receptor. B-score at 10 µM. HEK293 D1, CRE-luciferase, dopamine EC30 potentiation; actives deviate in either direction. P21728. 5.9% of 58,000 active;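 active = luminescence count or its row- and column-corrected plate score outside the 99.7% band of the plate's sample wells, on either side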
Target sequence (P21728 whole entry, looked up): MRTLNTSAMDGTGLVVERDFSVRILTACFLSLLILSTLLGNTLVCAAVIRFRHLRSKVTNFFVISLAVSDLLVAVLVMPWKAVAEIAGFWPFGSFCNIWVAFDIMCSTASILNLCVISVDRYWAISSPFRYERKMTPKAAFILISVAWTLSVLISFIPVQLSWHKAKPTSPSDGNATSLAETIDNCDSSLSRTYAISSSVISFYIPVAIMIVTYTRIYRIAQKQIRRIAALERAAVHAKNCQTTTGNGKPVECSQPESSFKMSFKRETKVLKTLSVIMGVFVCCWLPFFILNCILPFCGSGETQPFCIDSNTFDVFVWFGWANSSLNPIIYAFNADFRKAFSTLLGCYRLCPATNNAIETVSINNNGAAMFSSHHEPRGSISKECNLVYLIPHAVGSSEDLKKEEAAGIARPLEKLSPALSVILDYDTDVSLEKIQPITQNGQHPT
M1 agonist: agonists of M1 muscarinic receptor; CHO-M1 cells, Fluo-4 calcium fluorescence, agonist mode; hits give high values; 3% of 64,000 active; B-score at 10 µM;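 active = fluorescence rise, raw or as B-score row- and column-corrected plate score, outside the 99.7% band of its plate's samples, either direction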
Hits are given with their value.

What do the screens show for `CC1=CC(C)C(COC(N)=O)(COC(N)=O)C(C)C1` (centres undefined)?
S1P3 ag: inactive; TNAP act DEA: inactive; S1P1 ag pot: inactive; M1 antagonist: inactive; D1 allo mod: -1.36; M1 agonist: inactive

Results for CCC(C)NC(=O)c1c(N)n(Cc2ccc3c(c2)OCO3)c2nc3ccccc3nc12 (centres undefined) ?
S1P3 ag: 30.6; TNAP act DEA: inactive; S1P1 ag pot: inactive; M1 antagonist: inactive; D1 allo mod: inactive; M1 agonist: inactive

Results for CN(C)c1ccc(P(=S)(N(C)C)N(C)C)cc1 ?
TNAP act DEA: inactive; M1 antagonist: inactive; D1 allo mod: inactive; M1 agonist: inactive

How did CC(=O)c1c(C)[nH]c(C(=O)N2CCC3(CC2)OCCO3)c1C do in these assays?
S1P3 ag: inactive; TNAP act DEA: inactive; S1P1 ag pot: inactive; M1 antagonist: inactive; D1 allo mod: inactive; M1 agonist: inactive

How did CC(=NCCCN1CCOCC1)c1c(O)n(Cc2ccccc2)c(=O)[nH]c1=O do in these assays?
S1P3 ag: inactive; TNAP act DEA: inactive; S1P1 ag pot: inactive; M1 antagonist: inactive; D1 allo mod: inactive; M1 agonist: inactive

How did CCCS(=O)(=O)N1CCC(C(=O)N2CCC3(CC2)OCCO3)CC1 do in these assays?
S1P3 ag: inactive; TNAP act DEA: inactive; S1P1 ag pot: inactive; M1 antagonist: inactive; D1 allo mod: inactive; M1 agonist: inactive

Results for CC1(C)CC(=O)C(C=NCCN2CCN(C(=O)Cc3ccc(Cl)cc3)CC2)=C(O)C1 ?
S1P3 ag: inactive; TNAP act DEA: inactive; S1P1 ag pot: inactive; M1 antagonist: inactive; D1 allo mod: inactive; M1 agonist: inactive

Results for Cc1c2ccncc2c(C)c2c1[nH]c1ccccc12 ?
S1P3 ag: inactive; TNAP act DEA: inactive; S1P1 ag pot: inactive; M1 antagonist: inactive; D1 allo mod: inactive; M1 agonist: 34.6

Results for O=c1[nH]c(=O)n(CCC2=CCCCC2)c(O)c1C=NC1CCN(Cc2ccccc2)CC1 ?
S1P3 ag: inactive; TNAP act DEA: inactive; S1P1 ag pot: inactive; M1 antagonist: inactive; D1 allo mod: inactive; M1 agonist: inactive

How did CN1CCN(C(=O)COc2ccc(-c3nc4ccccc4s3)cc2)CC1 do in these assays?
TNAP act DEA: inactive; M1 antagonist: inactive; D1 allo mod: -4.44; M1 agonist: inactive

What do the screens show for `Nc1ccccc1C(=O)OCCOc1ccccc1`?
S1P3 ag: inactive; TNAP act DEA: inactive; S1P1 ag pot: inactive; M1 antagonist: inactive; D1 allo mod: -4.36; M1 agonist: inactive

Results for c1ccc2c(c1)[nH]c1cnccc12 ?
S1P3 ag: inactive; TNAP act DEA: inactive; S1P1 ag pot: inactive; M1 antagonist: inactive; D1 allo mod: inactive; M1 agonist: inactive

What do the screens show for `CCCCCCn1c(O)c(C=NC2CCN(Cc3ccccc3)CC2)c(=O)[nH]c1=O`?
S1P3 ag: inactive; TNAP act DEA: inactive; S1P1 ag pot: inactive; M1 antagonist: inactive; D1 allo mod: -2.98; M1 agonist: inactive

What do the screens show for `N=Cc1c(O)n(-c2cccc(Cl)c2)c(=O)[nH]c1=O`?
S1P3 ag: inactive; TNAP act DEA: inactive; S1P1 ag pot: inactive; M1 antagonist: inactive; D1 allo mod: inactive; M1 agonist: 2.5

Results for CC12CN3CC(C)(CN(C1)C3c1cccs1)C2O (centres undefined) ?
S1P3 ag: inactive; TNAP act DEA: inactive; S1P1 ag pot: inactive; M1 antagonist: inactive; D1 allo mod: inactive; M1 agonist: inactive

How did Nc1c(C(=O)NCCN2CCOCC2)c2nc3ccccc3nc2n1Cc1ccco1 do in these assays?
S1P3 ag: inactive; TNAP act DEA: inactive; S1P1 ag pot: inactive; M1 antagonist: inactive; D1 allo mod: inactive; M1 agonist: 6.7

How did Nc1c(C(=O)NCCc2ccccc2)c2nc3ccccc3nc2n1CCN1CCOCC1 do in these assays?
S1P3 ag: 7.7; TNAP act DEA: inactive; S1P1 ag pot: inactive; M1 antagonist: inactive; D1 allo mod: inactive; M1 agonist: inactive

What do the screens show for `O=C(C1CCC(=O)N1C1CCCCC1)N1CCC2(CC1)OCCO2` (centres undefined)?
S1P3 ag: inactive; TNAP act DEA: inactive; S1P1 ag pot: inactive; M1 antagonist: inactive; D1 allo mod: inactive; M1 agonist: inactive

How did CCOP(=S)(OCC)c1ccc(N(C)C)cc1 do in these assays?
TNAP act DEA: inactive; M1 antagonist: inactive; D1 allo mod: inactive; M1 agonist: 2.97

Results for Cc1cc(OCC(=O)OC(C)(C)C)c2c3c(c(=O)oc2c1)CCC3 ?
S1P3 ag: inactive; TNAP act DEA: inactive; S1P1 ag pot: inactive; M1 antagonist: inactive; D1 allo mod: inactive; M1 agonist: inactive

How did Cn1ncnc2c(=O)n(C)c(=O)nc1-2 do in these assays?
S1P3 ag: inactive; TNAP act DEA: inactive; S1P1 ag pot: 129.7; M1 antagonist: inactive; D1 allo mod: -6.49; M1 agonist: inactive

What do the screens show for `O=C(Cc1cccs1)N1CCC2(CC1)OCCO2`?
S1P3 ag: inactive; TNAP act DEA: inactive; S1P1 ag pot: inactive; M1 antagonist: inactive; D1 allo mod: inactive; M1 agonist: inactive

What do the screens show for `O=C(c1cc(Br)ccc1Cl)N1CCC2(CC1)OCCO2`?
S1P3 ag: inactive; TNAP act DEA: inactive; S1P1 ag pot: inactive; M1 antagonist: inactive; D1 allo mod: inactive; M1 agonist: inactive

Results for COC(=O)C1C2c3ccccc3OC1(C)N=c1s/c(=C/c3cn(C)nc3C)c(=O)n12 (centres undefined) ?
S1P3 ag: inactive; TNAP act DEA: inactive; S1P1 ag pot: inactive; M1 antagonist: inactive; D1 allo mod: -4.19; M1 agonist: inactive

Results for CCN1CCN(Cc2ccc(C)cc2)CC1 ?
S1P3 ag: inactive; TNAP act DEA: inactive; S1P1 ag pot: inactive; M1 antagonist: inactive; D1 allo mod: inactive; M1 agonist: inactive

Results for COc1ccc2c(c1OC)C(=O)OC2c1c(O)n(C2CCCCC2)c(=O)[nH]c1=O (centres undefined) ?
S1P3 ag: inactive; TNAP act DEA: inactive; S1P1 ag pot: inactive; M1 antagonist: inactive; M1 agonist: inactive

What do the screens show for `Cn1c(O)c(C=NCCN2CCN(C(=O)c3ccccc3)CC2)c(=O)n(C)c1=O`?
S1P3 ag: inactive; TNAP act DEA: inactive; S1P1 ag pot: inactive; M1 antagonist: inactive; D1 allo mod: -7.4; M1 agonist: inactive

What do the screens show for `Cc1cc(OC(=O)CCNC(=O)OC(C)(C)C)c2c3c(c(=O)oc2c1)CCC3`?
S1P3 ag: inactive; TNAP act DEA: inactive; S1P1 ag pot: inactive; M1 antagonist: inactive; D1 allo mod: inactive; M1 agonist: 7.1
